From ChEMBL document CHEMBL4014299, “Synthesis and anti-HIV activities of unsymmetrical long chain dicarboxylate esters of dinucleoside reverse transcriptase inhibitors” (Bioorg Med Chem Lett, 2017) come the findings set out here.

Format in all cases: cell-based
The nature of data set [1]: Inhibition of HIV1 3B […] reverse transcriptase infected in human P4R5 MAGI cells assessed as reduction in viral infection after 2 hrs by Galacto-Star beta-galactosidase reporter gene assay. The conditions noted are these: Human immunodeficiency virus 1, 3B. In a few lines:
(§1)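 Single-round infection against cell-free virus: compounds, virus and target cells incubated together 2 h, cells washed, then cultured a further 48 h. Infection read as HIV-LTR-driven galactosidase expression; EC50 = 50% effective concentration. Line 2 uses the X4 (lymphocytotropic) strain, line 3 the R5 (monocytotropic) strain. DMSO served as negative control and dextran sulfate as positive control. Triplicate (n = 3).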
(In general: A reporter such as luciferase makes a cellular process visible.)

The nature of data set [2]: Inhibition of HIV1 BaL […] reverse transcriptase infected in human P4R5 MAGI cells assessed as reduction in viral infection after 2 hrs by Galacto-Star beta-galactosidase reporter gene assay. The conditions noted are these: Human immunodeficiency virus 1, BaL. A digest of the protocol:
as §1

Data set [3] can be described thus: Cytotoxicity against human P4R5 MAGI cells after 2 hrs by MTT assay. A digest of the protocol: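 Cytotoxicity to target cells by MTT assay, giving CC50 (50% toxic concentration). Run in triplicate (n = 3).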
A general note: Formazan colour is commonly taken as a measure of viable cells.

For `Cc1cn([C@H]2C[C@H](N=[N+]=[N-])[C@@H](COC(=O)CCCCCCC(=O)OC[C@H]3O[C@@H](n4cc(C)c(=O)[nH]c4=O)C[C@@H]3N=[N+]=[N-])O2)c(=O)[nH]c1=O`, the EC50 (commonly the concentration giving half of the maximal effect) is 0.2 µM in data set [1] and less than 0.15 µM in data set [2]. Further, in data set [3], the CC50 (in general, the concentration that lowers cell viability or growth by half) at 2 h was more than 148 µM.
For the molecule `Cc1cn([C@H]2C[C@H](N=[N+]=[N-])[C@@H](COC(=O)CCC(=O)OC[C@H]3O[C@@H](n4cc(C)c(=O)[nH]c4=O)C[C@@H]3N=[N+]=[N-])O2)c(=O)[nH]c1=O`, the figures for the EC50 in data set [1] and in data set [2] were 14 µM and 68.1 µM, respectively. In addition, in data set [3], the CC50 at 2 h is more than 162 µM.
For the molecule `Cc1cn([C@H]2C[C@H](F)[C@@H](COC(=O)CCCCCCCCCCCCC(=O)O)O2)c(=O)[nH]c1=O`, the values for the EC50 in data set [1] and in data set [2] were 1.8 µM and 0.55 µM, respectively. In data set [3], this molecule showed a CC50 at 2 h of more than 61 µM.
In the same order, the values of `Cc1cn([C@H]2C[C@H](N=[N+]=[N-])[C@@H](CO)O2)c(=O)[nH]c1=O` [ZIDOVUDINE] are 34.4 µM, 129 µM and more than 374 µM.
For the molecule `Cc1cn([C@H]2C[C@H](F)[C@@H](COC(=O)CCCCCCC(=O)OC[C@H]3O[C@@H](n4cc(C)c(=O)[nH]c4=O)C[C@@H]3F)O2)c(=O)[nH]c1=O`, the EC50 is 0.4 µM in data set [1] and 0.5 µM in data set [2]. The CC50 at 2 h in data set [3] was more than 160 µM.
As for `Cc1cn([C@H]2C[C@H](N=[N+]=[N-])[C@@H](COC(=O)CCC(=O)OC[C@@H]3O[C@H](n4ccc(N)nc4=O)CS3)O2)c(=O)[nH]c1=O`, the EC50 in data set [1] was 16.1 µM; in data set [2], 19.2 µM. Moreover, in data set [3], the CC50 at 2 h was more than 173 µM.
Consider `Cc1cn([C@H]2C[C@H](F)[C@@H](COC(=O)CCCCCCCCCCCCC(=O)OC[C@@H]3O[C@H](n4cc(F)c(N)nc4=O)CS3)O2)c(=O)[nH]c1=O`, for which the values for the EC50 in data set [1] and in data set [2] were 0.047 µM and 0.075 µM, respectively. Besides, in data set [3], the CC50 at 2 h was more than 42 µM.
In the same order, the values of `Nc1ccn([C@@H]2CS[C@H](CO)O2)c(=O)n1` [LAMIVUDINE] are 32.7 µM, 11.3 µM and 80.3 µM.
Regarding `Cc1cn([C@H]2C[C@H](F)[C@@H](COC(=O)CCC(=O)OC[C@@H]3O[C@H](n4ccc(N)nc4=O)CS3)O2)c(=O)[nH]c1=O`, the EC50 in data set [1] came out at 44.5 µM; in data set [2], 42.2 µM. The same molecule returned a CC50 at 2 h in data set [3] of more than 180 µM.
`Nc1nc(=O)n([C@@H]2CS[C@H](CO)O2)cc1F` [EMTRICITABINE]: the EC50 was 1.9 µM in data set [1] and 0.7 µM in data set [2]. The molecule further returned a CC50 at 2 h in data set [3] of more than 200 µM.
On to `Nc1ccn([C@@H]2CS[C@H](COC(=O)CCCCCCC(=O)OC[C@@H]3O[C@H](n4ccc(N)nc4=O)CS3)O2)c(=O)n1`, for which the EC50 turned out to be 26.6 µM in data set [1] and 4.7 µM in data set [2]. For the same molecule, the CC50 at 2 h in data set [3] is more than 168 µM.
As to `Cc1cn([C@H]2C[C@H](F)[C@@H](COC(=O)CCC(=O)OC[C@H]3O[C@@H](n4cc(C)c(=O)[nH]c4=O)C[C@@H]3F)O2)c(=O)[nH]c1=O`, the values for the EC50 in data set [1] and in data set [2] were 3.7 µM and 3 µM, respectively. For the same molecule, the CC50 at 2 h in data set [3] was more than 175 µM.
For the molecule `Cc1cn([C@H]2C[C@H](N=[N+]=[N-])[C@@H](COC(=O)CCC(=O)OC[C@H]3O[C@@H](n4cc(C)c(=O)[nH]c4=O)C[C@@H]3F)O2)c(=O)[nH]c1=O`, the EC50 was determined as 14.7 µM in data set [1] and 17.5 µM in data set [2]. The CC50 at 2 h in data set [3] is more than 168 µM.
With `Nc1ccn([C@@H]2CS[C@H](COC(=O)CCCCCCCCCCCCC(=O)OC[C@@H]3O[C@H](n4cc(F)c(N)nc4=O)CS3)O2)c(=O)n1`, the figures for the EC50 in data set [1] and in data set [2] were 0.18 µM and 0.073 µM, respectively. Also, the CC50 at 2 h in data set [3] is more than 43 µM.
In the same order, the values of `Cc1cn([C@H]2C[C@H](F)[C@@H](CO)O2)c(=O)[nH]c1=O` [ALOVUDINE] are 0.8 µM, 3.3 µM and more than 410 µM.
`Cc1cn([C@H]2C[C@H](F)[C@@H](COC(=O)CCCCCCCCCCCCC(=O)OC[C@@H]3O[C@H](n4ccc(N)nc4=O)CS3)O2)c(=O)[nH]c1=O`: the EC50 in data set [1] amounted to 0.1 µM; in data set [2], 0.07 µM. Also, the CC50 at 2 h in data set [3] was more than 43 µM.
